From ChEMBL document CHEMBL3739258, “Click-based synthesis of bromotyrosine alkaloid analogs as potential anti-biofilm leads for SAR studies” (Bioorg Med Chem Lett, 2015)

Experiments:
Pseudoalteromonas ulvae [1] = test: Antibiofilm activity against Pseudoalteromonas ulvae TC14 assessed as microbial adhesion at 200 uM after 15 hrs by Syto61 based-fluorescence analysis relative to control; assay type: functional
Procedure, shortened: (§1)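 Cells grown in VNSS at 20 °C to stationary phase, centrifuged, and resuspended in sterile artificial seawater to OD600 0.2–0.4. Suspension incubated with compound at 200 µM in triplicate for 15 h at 20 °C. Loose cells removed with three washes in 36 g/L NaCl. Attached cells stained 10 min at room temperature with 40 µmol/L Syto 61, then washed and the stain solubilised. Fluorescence read at ex 615/em 670 nm against untreated adhesion-control wells.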

[2] = tested on: Pseudoalteromonas lipolytica; test: Antibiofilm activity against Pseudoalteromonas lipolytica TC8 assessed as microbial adhesion at 200 uM after 15 hrs by Syto61 based-fluorescence analysis relative to control; assay type: functional; procedure, shortened: as §1
Paracoccus sp. [3] = test: Antibiofilm activity against Paracoccus sp. 4M6 assessed as microbial adhesion at 200 uM after 15 hrs by Syto61 based-fluorescence analysis relative to control; assay type: functional; procedure, shortened: as §1
Pseudoalteromonas ulvae [4] = test: Antibiofilm activity against Pseudoalteromonas ulvae TC14 assessed as reduction in adhesion after 15 hrs by Syto61 based-fluorescence analysis relative to control; assay type: functional; settings: TC14, 15 h
Procedure, shortened: (§2)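 Adhesion assay: cells from a 20 °C VNSS stationary-phase culture were resuspended in artificial seawater (OD600 0.2–0.4). They were exposed to a range of compound concentrations in triplicate for 15 h at 20 °C, then washed with 36 g/L NaCl and stained 10 min with 40 µmol/L Syto 61. Fluorescence was read at ex 615/em 670 nm relative to bacteria-only controls. EC50 came from dose-response curve fitting.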

[5] = Toxicity in Pseudoalteromonas lipolytica TC8 assessed as growth inhibition at 100 uM after 15 hrs by Syto61 based-fluorescence analysis relative to control
[6] = Toxicity in Paracoccus sp. 4M6 assessed as effect on viability at 100 uM after 6 hrs by resazurin-staining assay relative to control
Procedure, shortened: (§3)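 Strains grown in VNSS at 20 °C. Bacterial suspension added to VNSS wells containing compound at 100 µM, triplicate, with solvent and untreated controls. OD600 followed hourly for 6 h. Resazurin was then added and fluorescence read after 2 h. Percent viability was calculated as in the Syto 61 adhesion assay.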

[7] = Toxicity in Paracoccus sp. 4M6 assessed as growth inhibition at 100 uM after 15 hrs by Syto61 based-fluorescence analysis relative to control
[8] = Toxicity in Pseudoalteromonas lipolytica TC8 assessed as effect on viability at 100 uM after 6 hrs by resazurin-staining assay relative to control; procedure, shortened: as §3
Paracoccus sp. [9] = test: Antibiofilm activity against Paracoccus sp. 4M6 assessed as reduction in adhesion after 15 hrs by Syto61 based-fluorescence analysis relative to control; assay type: functional; settings: Paracoccus sp. (in: a-proteobacteria), 4M6, 15 h; procedure, shortened: as §2
[10] = tested on: Pseudoalteromonas lipolytica; test: Antibiofilm activity against Pseudoalteromonas lipolytica TC8 assessed as reduction in adhesion after 15 hrs by Syto61 based-fluorescence analysis relative to control; assay type: functional; settings: TC8, 15 h; procedure, shortened: as §2
[11] = Toxicity in Pseudoalteromonas ulvae TC14 assessed as growth inhibition at 100 uM after 15 hrs by Syto61 based-fluorescence analysis relative to control
[12] = Toxicity in Pseudoalteromonas ulvae TC14 assessed as effect on viability at 100 uM after 6 hrs by resazurin-staining assay relative to control; procedure, shortened: as §3

| Compound | Activity (Pseudoalteromonas ulvae [1]) | Activity [2] | Activity (Paracoccus sp. [3]) | EC50 (Pseudoalteromonas ulvae [4]) | Activity [5] | Activity [6] | Activity [7] | Activity [8] | EC50 (Paracoccus sp. [9]) | EC50 [10] | Activity [11] | Activity [12] |
| --- | --- | --- | --- | --- | --- | --- | --- | --- | --- | --- | --- | --- |
| COc1ccc(Cn2cc(C(=O)NCCc3cnc[nH]3)nn2)cc1Br | >75% | >75% | >75% | – | – | – | – | – | – | – | – | – |
| COc1ccc(CCn2cc(C(=O)NCCc3cc(Br)c(O)c(Br)c3)nn2)cc1Br | 5.9% | 29.7% | 28.8% | 8.8 µM | Non-toxic | Non-toxic | Non-toxic | Non-toxic | 40.7 µM | 67.8 µM | Toxic | Non-toxic |
| O=C(NCCc1cnc[nH]1)c1cn(CCc2ccc(O)c(Br)c2)nn1 | >75% | >75% | >75% | – | – | – | – | – | – | – | – | – |
| COc1ccc(CCn2cc(C(=O)NCCc3ccc(O)cc3)nn2)cc1Br | 18.7% | 35% | 28.2% | 32.6 µM | Non-toxic | Non-toxic | Non-toxic | Non-toxic | 72.9 µM | 104 µM | – | Non-toxic |
| O=C(NCCc1cc(Br)c(O)c(Br)c1)c1cn(CCc2cc(Br)c(O)c(Br)c2)nn1 | 29.3% | 40.32% | 38.7% | 26.6 µM | Non-toxic | Non-toxic | Non-toxic | Non-toxic | 83.2 µM | 96 µM | – | Non-toxic |
| COc1ccc(CCn2cc(C(=O)NCCNC(=N)N)nn2)cc1Br.O=C(O)C(F)(F)F | >75% | >75% | >75% | – | – | – | – | – | – | – | – | – |
| O=C(NCCc1ccc(O)cc1)c1cn(CCc2ccc(O)cc2)nn1 | 16% | 43% | 44.5% | 72.9 µM | Non-toxic | Non-toxic | Non-toxic | Non-toxic | 196 µM | 170 µM | – | Non-toxic |
| COc1ccc(CCn2cc(C(=O)NCCc3cnc[nH]3)nn2)cc1Br | >75% | >75% | >75% | – | – | – | – | – | – | – | – | – |
| COc1ccc(CCn2cc(C(=O)NCCN)nn2)cc1Br.O=C(O)C(F)(F)F | >75% | >75% | >75% | – | – | – | – | – | – | – | – | – |
| COc1ccc(Cn2cc(C(=O)NCCCCNC(=N)N)nn2)cc1Br.O=C(O)C(F)(F)F | >75% | >75% | >75% | – | – | – | – | – | – | – | – | – |
| COc1ccc(CCn2cc(C(=O)NCCCCNC(=N)N)nn2)cc1Br.O=C(O)C(F)(F)F | >75% | >75% | >75% | – | – | – | – | – | – | – | – | – |
| COc1ccc(CCn2cc(C(=O)NCCCCN)nn2)cc1Br.O=C(O)C(F)(F)F | >75% | >75% | >75% | – | – | – | – | – | – | – | – | – |
| COc1ccc(CCn2cc(C(=O)NCCCN)nn2)cc1Br.O=C(O)C(F)(F)F | >75% | >75% | >75% | – | – | – | – | – | – | – | – | – |
| COc1ccc(Cn2cc(C(=O)NCCc3cc(Br)c(O)c(Br)c3)nn2)cc1Br | 23.3% | 40% | 37.9% | 40.2 µM | Non-toxic | Non-toxic | Non-toxic | Non-toxic | 84 µM | 124 µM | – | Non-toxic |
| COc1ccc(Cn2cc(C(=O)NCCN)nn2)cc1Br.O=C(O)C(F)(F)F | >75% | >75% | >75% | – | – | – | – | – | – | – | – | – |
| COc1ccc(Cn2cc(C(=O)NCCCN)nn2)cc1Br.O=C(O)C(F)(F)F | >75% | >75% | >75% | – | – | – | – | – | – | – | – | – |
| COc1ccc(CCn2cc(C(=O)NCCCNC(=N)N)nn2)cc1Br.O=C(O)C(F)(F)F | >75% | >75% | >75% | – | – | – | – | – | – | – | – | – |
| COc1ccc(Cn2cc(C(=O)NCCNC(=N)N)nn2)cc1Br.O=C(O)C(F)(F)F | >75% | >75% | >75% | – | – | – | – | – | – | – | – | – |
| COc1ccc(Cn2cc(C(=O)NCCc3ccc(O)cc3)nn2)cc1Br | 20.7% | 38.3% | 31.2% | 40 µM | Non-toxic | Non-toxic | Non-toxic | Non-toxic | 97.3 µM | 134 µM | – | Non-toxic |
| O=C(NCCc1cnc[nH]1)c1cn(CCc2ccc(O)cc2)nn1 | >75% | >75% | >75% | – | – | – | – | – | – | – | – | – |
| COc1ccc(Cn2cc(C(=O)NCCCCN)nn2)cc1Br.O=C(O)C(F)(F)F | >75% | >75% | >75% | – | – | – | – | – | – | – | – | – |
| COc1ccc(Cn2cc(C(=O)NCCCNC(=N)N)nn2)cc1Br.O=C(O)C(F)(F)F | >75% | >75% | >75% | – | – | – | – | – | – | – | – | – |
| O=C(NCCc1ccc(O)cc1)c1cn(CCc2ccc(O)c(Br)c2)nn1 | 31.4% | 35% | 43.4% | 69.3 µM | Non-toxic | Non-toxic | Non-toxic | Non-toxic | 156 µM | 113 µM | – | Non-toxic |
| CC1(C)S[C@@H]2[C@H](NC(=O)[C@H](N)c3ccccc3)C(=O)N2[C@H]1C(=O)O [AMPICILLIN] | 4.9% | 8.9% | 33.9% | 9.3 µM | Toxic | Toxic | Toxic | Toxic | 144 µM | 17.9 µM | – | Toxic |
